# In ChEMBL document CHEMBL1125815, “2-Phenyl-3H-imidazo[4,5-b]pyridine-3-acetamides as non-benzodiazepine anticonvulsants and anxiolytics” (J Med Chem, 1991):
# What was measured:
# [1] = molecular target: GABA-A receptor; anion channel; assay: Displacement of [3H]flunitrazepam from GABA-A benzodiazepine receptor of rat cerebral cortex membrane; assay type: tissue-based
# Summary of the method: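 Rat cerebral cortex P2+P3 membranes (fresh tissue, two freeze-thaw-wash cycles to remove endogenous GABA), 0.4 mg protein. Incubated with 1 nM [3H]flunitrazepam and six concentrations (1 × 10^-5 – 1 × 10^-10 M) for 30 min at 4 °C. Filtered on GF/b filters and counted. […] IC50 from log-logit regression, mean of replicates.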
# [2] = species on record: Mus musculus; assay: Anticonvulsant activity against pentylenetetrazole-induced clonic seizures in mice; assay type: functional
# Summary of the method: (§1)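 Female adult ICR mice, groups of eight, given test compound ip (100 mg/kg screen) in 0.5% aqueous methylcellulose or vehicle. Challenged 30 min later with pentyletetrazole 80 mg/kg sc and scored for clonic seizures.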
# [3] = test system: Mus musculus; assay: Compound was tested for anticonvulsant activity against pentylenetetrazole-induced clonic seizures in mice on intraperitoneal administration; assay type: functional; conditions: ip; summary of the method: as §1
# [4] = test system: Mus musculus; assay: Compound was tested for anticonvulsant activity against pentylenetetrazole-induced clonic seizures in mice at 80 mg/kg sc; assay type: functional; conditions: route subcutaneous; summary of the method: as §1
# [5] = species on record: Mus musculus; assay: Compound was tested for anticonvulsant activity against maximal electroshock-induced […] seizures in mice at 50mA, 200 ms; assay type: functional
# [6] = molecular target: GABA-A receptor; anion channel; assay: Displacement of [3H]-diazepam from GABA-A benzodiazepine receptor of rat cerebral cortex membrane; assay type: tissue-based
# Summary of the method: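 Membranes skipped the freeze-thaw-wash cycles, so endogenous GABA was retained. Six concentrations (1 × 10^-5 – 1 × 10^-10 M), 30 min at 4 °C, glass-fiber filtration and scintillation counting. IC50 from log-logit regression.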
# [7] = test system: Mus musculus; assay: Anticonvulsant activity against picrotoxin-induced clonic seizures in mice at 3.2 mg/kg sc; assay type: functional; conditions: route subcutaneous
# [8] = test system: Mus musculus; assay: Compound was tested for anticonvulsant activity against bicuculline-induced clonic seizures in mice at 2.7 mg/kg sc; assay type: functional; conditions: route subcutaneous
# [9] = test system: Mus musculus; assay: Compound was tested for anticonvulsant activity against pentylenetetrazole-induced clonic seizures in mice; conv = 'convulsant at 10 mg/kg'; assay type: functional, organism-based; parameters: dose 10 mg/kg; summary of the method: as §1
SMILES,IC50 [1] [µM],"ED50 ([2]; Mus musculus, read-out: ED50) [mg/kg]",other results
CC(=O)NCCNC(=O)Cn1c(-c2ccc(Cl)cc2)nc2cccnc21,7.2,,
CCN(CC)C(=O)Cn1c(-c2ccc(Cl)cc2)nc2cccnc21,1.8,16,
CN(C)CCN(C)C(=O)Cn1c(-c2ccc(Cl)cc2)nc2cccnc21,> 10,100,
CCCN(C)C(=O)Cn1c(-c2ccc(Cl)cc2)nc2cccnc21,0.68,11.6,
O=C(Cn1c(-c2ccc(Cl)cc2)nc2cccnc21)N1CCCC1,2.7,17.9,
CC(=O)N1CCN(C(=O)Cn2c(-c3ccc(Cl)cc3)nc3cccnc32)CC1,6.4,,ED50 [3]: 100 mg/kg
CC(C)N(C(=O)Cn1c(-c2ccc(Cl)cc2)nc2cccnc21)C(C)C,> 10,,
CN(C)C(=O)Cn1c(-c2ccc(Cl)cc2)nc2ccc[n+]([O-])c21,> 10,20,
CN(C)C(=O)Cn1c(-c2ccc(F)cc2)nc2cccnc21,> 10,40.5,
CN(C)C(=O)Cn1c(-c2ccc(Cl)cc2)nc2ccc(Cl)nc21,0.46,1.1,
C[C@@H](C(=O)N(C)C)n1c(-c2ccc(Cl)cc2)nc2cccnc21,> 10,31.6,
C[C@H](C(=O)N(C)C)n1c(-c2ccc(Cl)cc2)nc2cccnc21,> 10,43.5,
NC(=O)Cn1c(-c2ccc(F)cc2)nc2cccnc21,> 10,,
O=C(Cn1c(-c2ccc(Cl)cc2)nc2cccnc21)Nc1ccccc1,> 10,,
CN(C)C(=O)Cn1c(-c2ccc(Cl)cc2)nc2cnccc21,> 10,,
O=C(Cn1c(-c2ccc(Cl)cc2)nc2cccnc21)Nc1ccncc1,0.47,,
CCCN(CCC)C(=O)Cn1c(-c2ccc(Cl)cc2)nc2ncccc21,> 10,,
NC(=O)Cn1c(-c2ccc(C(F)(F)F)cc2)nc2cccnc21,> 10,11.7,
CN1CCN(C(=O)Cn2c(-c3ccc(Cl)cc3)nc3cccnc32)CC1,> 10,,ED50 [3]: 100 mg/kg
O=C(O)CCCNC(=O)Cn1c(-c2ccc(Cl)cc2)nc2cccnc21,> 10,,
Cc1ccc(-c2nc3cccnc3n2CC(N)=O)cc1,4.5,50.5,
CCCC(CCC)C(=O)O [VALPROIC ACID],,,ED50 [4]: 149 mg/kg; ED50 [5]: 272 mg/kg
CNC1=Nc2ccc(Cl)cc2C(c2ccccc2)=[N+]([O-])C1 [CHLORDIAZEPOXIDE],0.71,1.9,

SMILES,IC50 [1] [µM],"ED50 ([2]; Mus musculus, read-out: ED50) [mg/kg]",other results
CN(C)C(=O)Cn1c(-c2ccc(Br)o2)nc2cccnc21,0.2,100,
CN(C)C(=O)Cn1c(-c2ccc(Cl)cc2)nc2cc(Cl)cnc21,> 10,56.2,
O=C(O)CNC(=O)Cn1c(-c2ccc(Cl)cc2)nc2cccnc21,,,IC50 [6]: 7.1 µM
Cc1ccc(-c2nc3cccnc3n2CC(=O)N(C)C)cc1,1.75,4.7,
NC(=O)Cn1c(-c2ccccc2)nc2cccnc21,,,IC50 [6]: > 10 µM
O=C(Cn1c(-c2ccc(Cl)cc2)nc2cccnc21)Nc1ccccn1,0.31,100,
CNC(=O)Cn1c(-c2ccc(Cl)cc2)nc2cccnc21,1.6,12.5,
CN(C)C(=O)Cn1c(-c2ccccn2)nc2cccnc21,,,IC50 [6]: 2.6 µM
O=C(Cn1c(-c2ccc(Cl)cc2)nc2cccnc21)N1CCCCC1,2.7,56.2,
O=C(Cn1c(-c2ccc(Cl)cc2)nc2cccnc21)N1CCOCC1,4.1,11.5,
CN(C)CCCNC(=O)Cn1c(-c2ccc(Cl)cc2)nc2cccnc21,> 10,64,
CN(C)C(=O)Cn1c(-c2ccc(Br)s2)nc2cccnc21,2.5,,ED50 [3]: 100 mg/kg
CCCN(CCC)C(=O)Cn1c(-c2ccc(Cl)cc2)nc2ccccc21,2.7,,
NC(=O)Cn1c(-c2ccc(Cl)cc2)nc2ccc[n+]([O-])c21,> 10,52.1,
CN(C)C(=O)CCn1c(-c2ccc(Cl)cc2)nc2cccnc21,9.3,29.4,
CN(C)C(=O)Cn1c(-c2ccc(Cl)cc2)nc2c(Cl)ccnc21,> 10,,
CN(C)C(=O)Cn1c(-c2ccc(Cl)cc2)nc2cccnc21,3.6,,ED50 [3]: 4.1 mg/kg
CN(C)C(=O)Cn1c(-c2cccc(Cl)c2)nc2cccnc21,,> 56.2,ED50 [2]: <100 mg/kg; IC50 [6]: 2.4 µM
CCCN(CCC)C(=O)Cn1c(-c2ccc(Cl)cc2)nc2cccnc21,0.38,11,
CN(C)CCNC(=O)Cn1c(-c2ccc(Cl)cc2)nc2cccnc21,> 10,62,
CC(=O)Oc1ccc2nc(-c3ccc(Cl)cc3)n(CC(=O)N(C)C)c2n1,> 10,100,
CCOC(=O)CNC(=O)Cn1c(-c2ccc(Cl)cc2)nc2cccnc21,,,IC50 [6]: 9.1 µM
NC(=O)Cn1c(-c2ccc(Br)cc2)nc2cccnc21,> 10,17.8,

SMILES,IC50 [1] [µM],"ED50 ([2]; Mus musculus, read-out: ED50) [mg/kg]",other results
CN(C)C(=O)Cn1c(-c2ccc(Cl)cc2)nc2ccc(O)nc21,5.2,,
CN(C)C(=O)Cn1c(-c2ccc([N+](=O)[O-])cc2)nc2cccnc21,> 10,47,
O=C1NC(=O)C(c2ccccc2)(c2ccccc2)N1 [PHENYTOIN],,,ED50 [4]: > 300 mg/kg; ED50 [7]: > 100 mg/kg; ED50 [8]: > 100 mg/kg
CCOC(=O)N1CCN(C(=O)Cn2c(-c3ccc(Cl)cc3)nc3cccnc32)CC1,5.1,,
CN(C)C(=O)Cn1c(-c2ccccc2)nc2cccnc21,> 10,35,
CN(C)C(=O)Cn1c(-c2ccc(Br)cc2)nc2cccnc21,,7,IC50 [6]: 3 µM
NC(=O)Cn1c(-c2cccc(Cl)c2)nc2cccnc21,,,IC50 [6]: < 10 µM
CCC1(C)CC(=O)NC1=O (stereo unspecified) [ETHOSUXIMIDE],,,ED50 [4]: 130 mg/kg; ED50 [5]: > 1000 mg/kg
O=C(Cn1c(-c2ccc(Cl)cc2)nc2cccnc21)Nc1cccnc1,,100,IC50 [6]: 0.23 µM
CN(C)C(=O)Cn1c(-c2ccsc2)nc2cccnc21,> 10,38,
CCOC(=O)CCCNC(=O)Cn1c(-c2ccc(Cl)cc2)nc2cccnc21,> 10,100,
CN(C)C(=O)Cn1c(-c2ccc(C(F)(F)F)cc2)nc2cccnc21,,3.2,IC50 [6]: 3.7 µM
CCCNC(=O)Cn1c(-c2ccc(Cl)cc2)nc2cccnc21,,37.5,IC50 [6]: 1.26 µM
NC(=O)Cn1c(-c2ccc(Cl)cc2)nc2ncccc21,> 10,,
CN(C)C(=O)Cn1c(Cc2ccc(Cl)cc2)nc2cccnc21,> 10,,
CN(C)C(=O)Cn1c(-c2ccoc2)nc2cccnc21,> 10,,
Cc1ccc2nc(-c3ccc(Cl)cc3)n(CC(=O)N(C)C)c2n1,0.88,2.5,
COc1ccc(-c2nc3cccnc3n2CC(=O)N(C)C)cc1,8.5,39.5,
CN(C)C(=O)Cn1c(-c2ccc(Cl)cc2Cl)nc2cccnc21,> 10,,ED50 [9]: Convulsant
CN(C)C(=O)Cn1c(-c2ccc(Cl)cc2)nc2ccncc21,> 10,,
CN(C)C(=O)Cn1c(-c2ccco2)nc2cccnc21,> 10,> 100,
CCCCN(CCCC)C(=O)Cn1c(-c2ccc(Cl)cc2)nc2cccnc21,0.9,,ED50 [3]: 38 mg/kg
CCC1(c2ccccc2)C(=O)NC(=O)NC1=O [PHENOBARBITAL],,,ED50 [4]: 13.2 mg/kg; ED50 [7]: 27.5 mg/kg; ED50 [8]: 37.7 mg/kg; ED50 [5]: 21.8 mg/kg
